Calls of active or inactive are those of the source.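 The calls were made as follows: active = IC50 for blocking EBNA-1 binding to its DNA probe at or below 10 µM; inactive = the rest.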
Target: Epstein-Barr virus nuclear antigen 1 (EBNA-1) DNA-binding domain
Assay: EBNA-1 DNA-binding inhibitor potency, late-stage follow-up, biochemical, fluorescence polarization, dose response, powder samples (AID 489000)
Conditions: Recombinant EBNA-1 DBD, Cy5-DNA fluorescence polarization
Summary of the method: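 Assay system – EBNA-1 DNA-binding region, aa 448-610, recombinant from E. coli · Amount – 246 nM EBNA-1 DBD in buffer before compound addition · Timing – Protein-probe preincubation 30 min, compound exposure 1 h, room temperature · Technique – Cy5 fluorescence polarization · Evaluation – IC50 from sigmoidal dose-response fit · Benchmarks – high control without EBNA-1, low control with EBNA-1 only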

IC50, inactive:
Cc1cccc(C(=O)Nc2nc3ccc(S(C)(=O)=O)cc3s2)c1
COc1ccc(-n2nnnc2SCC(=O)c2cc(C)n(CC3CCCO3)c2C)cc1 (centres undefined) > 16.4 µM
Cc1ccc(C(=O)Nc2nc3ccc(Br)cc3s2)cc1C > 148 µM
Cc1ccc(C(=O)Nc2nc3cc(Br)ccc3s2)cc1C > 148 µM
COc1ccc(C(=O)Nc2nc3ccc(S(C)(=O)=O)cc3s2)cc1
Cc1ccc(C(=O)Nc2nc3cc(F)ccc3s2)cc1C > 148 µM
Cc1ccc(C(=O)Nc2nc3ccc(S(C)(=O)=O)cc3s2)cc1 > 148 µM
Cc1cc(C(=O)CSc2nnnn2-c2ccc(Cl)cc2)c(C)n1CC1CCCO1 (centres undefined) > 148 µM
Cc1cc(C(=O)CSc2nnnn2-c2ccccc2)c(C)n1C
Cc1cc(C(=O)CSc2nnnn2C2CC2)c(C)n1CC1CCCO1 (centres undefined)
O=C(CSc1nnnn1-c1ccccc1)c1ccn(CC2CCCO2)c1 (centres undefined) > 148 µM
COc1cccc2sc(NC(=O)c3ccc(C)c(C)c3)nc12 > 148 µM
Cc1cc(C(=O)CSc2nnnn2-c2ccccc2)c(C)n1Cc1cccs1 > 148 µM
COc1cccc(C(=O)Nc2nc3ccc(S(C)(=O)=O)cc3s2)c1
CCn1c(C)cc(C(=O)CSc2nnnn2-c2ccccc2)c1C > 148 µM
CS(=O)(=O)c1ccc2nc(NC(=O)c3cccc(Cl)c3)sc2c1 > 148 µM
CS(=O)(=O)c1ccc2nc(NC(=O)c3ccc(Cl)cc3)sc2c1
Cc1ccccc1-n1nnnc1SCC(=O)c1cc(C)n(CC2CCCO2)c1C (centres undefined) > 148 µM
Cc1ccccc1C(=O)Nc1nc2ccc(S(C)(=O)=O)cc2s1 > 148 µM
CS(=O)(=O)c1ccc2nc(NC(=O)c3ccccc3Cl)sc2c1 > 148 µM
CS(=O)(=O)c1ccc2nc(NC(=O)c3ccccc3F)sc2c1 > 148 µM
CS(=O)(=O)c1ccc2nc(NC(=O)c3cccc(F)c3)sc2c1 > 148 µM
Cc1cc(C(=O)CSc2nnnn2-c2cccc(F)c2)c(C)n1CC1CCCO1 (centres undefined) > 148 µM
COc1ccc2nc(NC(=O)c3ccc(C)c(C)c3)sc2c1 > 148 µM
Cc1cccc(-n2nnnc2SCC(=O)c2cc(C)n(CC3CCCO3)c2C)c1 (centres undefined) > 148 µM
COc1ccccc1C(=O)Nc1nc2ccc(S(C)(=O)=O)cc2s1 > 148 µM
COCCn1c(C)cc(C(=O)CSc2nnnn2-c2ccccc2)c1C > 148 µM
COc1ccc2sc(NC(=O)c3ccc(C)c(C)c3)nc2c1 > 148 µM
Cc1cc(C(=O)CSc2nnnn2C)c(C)n1CC1CCCO1 (centres undefined) > 148 µM
